# In ChEMBL document CHEMBL1149261, “New constrained "molecular tongs" designed to dissociate HIV-1 protease dimer” (J Med Chem, 2004):
# What was measured:
# [1] = biological target: T1, Human immunodeficiency virus type 1 protease (Human immunodeficiency virus 1, UniProt Q72874); experiment: Inhibition of HIV1 protease
# Outline: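 Protease activity read with fluorogenic substrate DABCYL-γ-Abu-Ser-Gln-Asn-Tyr-Pro-Ile-Val-Gln-EDANS in 100 mM sodium acetate, 1 mM EDTA, 1 M NaCl, pH 4.7, 30 °C. Substrate and inhibitor (DMSO, 3% v/v final) preincubated 3 min, then enzyme added (7.5 nM final). Fluorescence (ex 340, em 490 nm) followed 3 min. 8–10 inhibitor concentrations; IC50 fitted to %inhibition = 100[I]0/(IC50+[I]0).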
# [2] = biological target: T1, Human immunodeficiency virus type 1 protease; experiment: Inhibition of dimerization of HIV1 protease
# Outline: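 Zhang kinetic analysis using the same fluorogenic DABCYL/EDANS substrate assay (pH 4.7 acetate buffer, 30 °C, ex 340/em 490 nm). Initial substrate held constant; at least four protease concentrations (4.7–13.6 nM) tested at several inhibitor concentrations. Dimerization inhibition constant Kid derived from Zhang plots.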
# [3] = biological target: Human immunodeficiency virus type 1 protease (Human immunodeficiency virus 1) (UniProt Q72874); experiment: Inhibition of HIV1 protease at 5.7 uM
# Outline: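 Fluorogenic assay with DABCYL-γ-Abu-Ser-Gln-Asn-Tyr-Pro-Ile-Val-Gln-EDANS substrate, in 100 mM sodium acetate, 1 mM EDTA and 1 M NaCl at pH 4.7 and 30 °C, with 3% v/v DMSO final. Substrate and inhibitor were preincubated for 3 min. The reaction was started with HIV-1 protease (7.5 nM final). The fluorescence increase (ex 340/em 490 nm) was followed over 3 min and compared with a substrate-only blank to give % inhibition.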
SMILES,IC50 [1] [nM],Ki [2] [nM],inhibition [3] [%],Ki [1] [nM]
COC(=O)[C@@H](NC(=O)[C@H](CC(C)C)NC(=O)[C@@H](NC(=O)CCCOc1ccc2ccc(OCCCC(=O)N[C@H](C(=O)N[C@@H](CC(C)C)C(=O)N[C@H](C(=O)OC)C(C)C)C(C)C)nc2c1)C(C)C)C(C)C,1400,130,–,–
CC[C@@H](C)[C@H](NC(=O)[C@@H](NC(=O)CCCOc1ccc2ccc(OCCCC(=O)N[C@H](C(=O)N[C@H](C(=O)N[C@H](C(=O)OC)C(C)C)[C@H](C)CC)[C@@H](C)O)nc2c1)[C@@H](C)O)C(=O)N[C@H](C(=O)OC)C(C)C,–,1900,45,–
COC(=O)[C@@H](NC(=O)[C@H](CC(C)C)NC(=O)[C@@H](NC(=O)CCCOc1ccc2ccc(OCCCC(=O)N[C@@H](CCC(=O)O)C(=O)N[C@@H](CC(C)C)C(N)=O)cc2c1)C(C)C)C(C)C,2800,900,–,–
CC[C@H](C)[C@H](NC(=O)CCCOc1ccc2ccc(OCCCC(=O)N[C@H](C(=O)N[C@@H](CC(C)C)C(=O)N[C@H](C(=O)OC)C(C)C)C(C)C)cc2n1)C(=O)N[C@H](C(N)=O)[C@@H](C)O,1700,250,–,4300
COC(=O)[C@@H](NC(=O)[C@H](CC(C)C)NC(=O)[C@@H](NC(=O)CCCOc1ccc2ccc(OCCCC(=O)N[C@@H](CCC(=O)OC(C)(C)C)C(=O)N[C@@H](CC(C)C)C(N)=O)nc2c1)C(C)C)C(C)C,1800,530,–,–
CC[C@H](C)[C@H](NC(=O)CCCOc1ccc2ccc(OCCCC(=O)N[C@H](C(=O)N[C@@H](CC(C)C)C(=O)N[C@H](C(=O)OC)C(C)C)C(C)C)cc2n1)C(=O)N[C@H](C(=O)N[C@@H](CC(C)C)C(=O)OC)[C@@H](C)O,5300,400,–,–
COC(=O)[C@@H](NC(=O)[C@H](CC(C)C)NC(=O)[C@@H](NC(=O)CCCOc1ccc2ccc(OCCCC(=O)N[C@@H](CCC(=O)OC(C)(C)C)C(=O)N[C@@H](CC(C)C)C(N)=O)cc2c1)C(C)C)C(C)C,1100,420,–,–
CC[C@H](C)[C@H](NC(=O)[C@H](CCC(N)=O)NC(=O)CCCOc1ccc2ccc(OCCCC(=O)N[C@H](C(=O)N[C@@H](CC(C)C)C(=O)N[C@H](C(=O)OC)C(C)C)C(C)C)cc2c1)C(=O)N[C@H](C(N)=O)[C@@H](C)O,2800,2300,–,–
CC[C@H](C)[C@H](NC(=O)[C@H](CCC(N)=O)NC(=O)CCCOc1ccc2ccc(OCCCC(=O)N[C@H](C(=O)N[C@@H](CC(C)C)C(=O)N[C@H](C(=O)OC)C(C)C)C(C)C)cc2n1)C(=O)N[C@H](C(N)=O)[C@@H](C)O,–,–,30,–
COC(=O)[C@H](CC(N)=O)NC(=O)[C@H](CC(C)C)NC(=O)[C@@H](NC(=O)CCCOc1ccc2ccc(OCCCC(=O)N[C@H](C(=O)N[C@@H](CC(C)C)C(=O)N[C@H](C(=O)OC)C(C)C)C(C)C)cc2n1)[C@@H](C)O,5100,80,–,–
COC(=O)[C@@H](NC(=O)[C@H](CC(C)C)NC(=O)[C@@H](NC(=O)CCCOc1ccc2ccc(OCCCC(=O)N[C@@H](CCC(=O)O)C(=O)N[C@@H](CC(C)C)C(N)=O)nc2c1)C(C)C)C(C)C,–,–,20,–
COC(=O)[C@@H](NC(=O)[C@H](CC(C)C)NC(=O)[C@@H](NC(=O)CCCOc1ccc2ccc(OCCCC(=O)N[C@@H](Cc3ccc(O)cc3)C(=O)N[C@@H](CCC(=O)OC(C)(C)C)C(=O)N[C@@H](CC(C)C)C(N)=O)cc2c1)C(C)C)C(C)C,1100,230,–,–
COC(=O)[C@H](CC(C)C)NC(=O)[C@@H](NC(=O)CCCOc1ccc2ccc(OCCCC(=O)N[C@H](C(=O)N[C@@H](CC(C)C)C(=O)N[C@H](C(=O)OC)C(C)C)C(C)C)cc2n1)[C@@H](C)O,1400,1500,–,–
COC(=O)[C@@H](NC(=O)[C@H](CC(C)C)NC(=O)[C@@H](NC(=O)CCCOc1ccc2ccc(OCCCC(=O)N[C@@H](Cc3ccc(O)cc3)C(=O)N[C@@H](CCC(=O)OC(C)(C)C)C(=O)N[C@@H](CC(C)C)C(N)=O)nc2c1)C(C)C)C(C)C,1000,410,–,–
COC(=O)[C@@H](NC(=O)[C@H](CC(C)C)NC(=O)[C@@H](NC(=O)CCCOc1ccc2ccc(OCCCC(=O)N[C@H](C(=O)N[C@@H](CC(C)C)C(=O)N[C@H](C(=O)OC)C(C)C)C(C)C)cc2c1)C(C)C)C(C)C,3500,560,–,–
CC[C@H](C)[C@H](NC(=O)CCCOc1ccc2ccc(OCCCC(=O)N[C@H](C(=O)N[C@@H](CC(C)C)C(=O)N[C@H](C(=O)OC)C(C)C)C(C)C)cc2c1)C(=O)N[C@H](C(N)=O)[C@@H](C)O,4300,1500,–,6200
COC(=O)[C@H](CC(C)C)NC(=O)[C@@H](NC(=O)CCCOc1ccc2ccc(OCCCC(=O)N[C@H](C(=O)N[C@@H](CC(C)C)C(=O)N[C@H](C(=O)OC)C(C)C)C(C)C)cc2c1)[C@@H](C)O,4000,1400,–,10300
